From ChEMBL document CHEMBL3425425, “6-Substituted sulfocoumarins are selective carbonic anhdydrase IX and XII inhibitors with significant cytotoxicity against colorectal cancer cells” (J Med Chem, 2015)
pKi: −log10 of the molar value. The source made the active and inactive calls. The rule behind the calls is not given here.

What was measured:
Carbonic anhydrase 1 = Carbonic anhydrase 1 (Homo sapiens, UniProt P00915); assay: Inhibition of human recombinant carbonic anhdydrase-1 expressed in Escherichia coli pre-incubated for 6 hrs by stopped-flow CO2 hydration assay
Carbonic anhydrase 2 = Carbonic anhydrase 2 (Homo sapiens, UniProt P00918); assay: Inhibition of human recombinant carbonic anhdydrase-2 expressed in Escherichia coli pre-incubated for 6 hrs by stopped-flow CO2 hydration assay
Carbonic anhydrase 9 = Carbonic anhydrase 9 (Homo sapiens, UniProt Q16790); assay: Inhibition of human recombinant carbonic anhdydrase-9 expressed in Escherichia coli pre-incubated for 6 hrs by stopped-flow CO2 hydration assay
HT-29 [1] = assay: Cytotoxicity against human HT-29 cells assessed as reduction in cell viability at 30 uM incubated for 16 hrs under normoxic conditions by MTT assay; format: functional, cell-based
Method in brief: (§1)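 HT-29 cells were grown in high-glucose DMEM with 20% FBS at 37 °C and plated at 1 × 10^4/well. After 24 h they were exposed to 0, 30, 100 or 300 μM for 16, 48 or 72 h in normoxia (20% O2, air, 5% CO2). Washed cells got 1 mg/mL MTT for 30 min at 37 °C, formazan was dissolved in DMSO and A550 read. Untreated set at 100%. Quadruplicates, ≥3 cell batches; mean ± SEM.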

HT-29 [2] = assay: Cytotoxicity against human HT-29 cells assessed as cell viability at 30 uM incubated for 72 hrs under normoxic conditions by MTT assay; format: functional; details: HT-29, 72 h, read-out: Activity; method in brief: as §1
HT-29 [3] = assay: Cytotoxicity against human HT-29 cells assessed as cell viability at 100 uM incubated for 16 hrs under normoxic conditions by MTT assay; format: functional; details: HT-29, 16 h, read-out: Activity; method in brief: as §1
HT-29 [4] = assay: Cytotoxicity against human HT-29 cells assessed as cell viability at 100 uM incubated for 48 hrs under normoxic conditions by MTT assay; format: functional; details: HT-29, 48 h, read-out: Activity; method in brief: as §1
HT-29 [5] = assay: Cytotoxicity against human HT-29 cells assessed as cell viability at 100 uM incubated for 72 hrs under normoxic conditions by MTT assay; format: functional; details: HT-29, 72 h, read-out: Activity; method in brief: as §1
HT-29 [6] = assay: Cytotoxicity against human HT-29 cells assessed as reduction in cell viability at 300 uM incubated for 16 to 72 hrs under normoxic conditions by MTT assay; format: functional, cell-based; method in brief: as §1
HT-29 [7] = assay: Cytotoxicity against human HT-29 cells assessed as cell viability at 100 uM incubated for 72 hrs under hypoxic conditions by MTT assay; format: functional; details: HT-29, 72 h, read-out: Activity
Method in brief: (§2)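 Cells were kept in high-glucose DMEM with 20% FBS at 37 °C, seeded at 1 × 10^4/well and treated 24 h later at 0–300 μM (0, 30, 100, 300) for 16, 48 or 72 h. Incubation was in a hypoxic chamber (0.1% O2, 5% CO2, residual N2). Viability was measured by MTT (1 mg/mL, 30 min, 37 °C), with DMSO-solubilized formazan read at 550 nm and expressed against untreated control = 100%. Mean ± SEM of three experiments.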

HT-29 [8] = assay: Cytotoxicity against human HT-29 cells assessed as reduction in cell viability at 100 uM incubated for 72 hrs under hypoxic conditions by MTT assay; format: functional, cell-based; method in brief: as §2
HT-29 [9] = assay: Cytotoxicity against human HT-29 cells assessed as reduction in cell viability at 100 uM incubated for 72 hrs under normoxic conditions by MTT assay; format: functional, cell-based; method in brief: as §1
HT-29 [10] = assay: Cytotoxicity against human HT-29 cells assessed as reduction in cell viability at 30 to 300 uM incubated for 16 to 72 hrs under normoxic conditions by MTT assay; format: functional, cell-based; method in brief: as §1
HT-29 [11] = assay: Cytotoxicity against human HT-29 cells assessed as reduction in cell viability at 30 to 300 uM incubated for 16 to 72 hrs under hypoxic conditions by MTT assay; format: functional, cell-based; method in brief: as §2

Carbonic anhydrase 1, sequence (P00915 whole entry): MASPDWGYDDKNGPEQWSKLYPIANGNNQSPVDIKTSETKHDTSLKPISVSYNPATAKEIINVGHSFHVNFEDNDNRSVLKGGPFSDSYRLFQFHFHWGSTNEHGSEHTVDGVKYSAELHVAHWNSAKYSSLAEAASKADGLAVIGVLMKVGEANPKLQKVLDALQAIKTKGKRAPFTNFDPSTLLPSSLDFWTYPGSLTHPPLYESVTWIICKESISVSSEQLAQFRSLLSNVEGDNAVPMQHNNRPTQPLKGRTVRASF

SMILES	pKi (Carbonic anhydrase 1)	pKi (Carbonic anhydrase 2)	pKi (Carbonic anhydrase 9)	other results
O=C(Nc1ccc2c(c1)C=CS(=O)(=O)O2)c1ccccc1	< 5.00	< 5.00	8.18	Activity (HT-29 [1]): Active; viability at 30 µM (HT-29 [2]): 43%; viability at 100 µM (HT-29 [3]): 52%; viability at 100 µM (HT-29 [4]): 60%; viability at 100 µM (HT-29 [5]): 40%; Activity (HT-29 [6]): inactive; viability at 100 µM (HT-29 [7]): 35%
CC(C)(C)C(=O)Nc1ccc2c(c1)C=CS(=O)(=O)O2	< 5.00	< 5.00	8.25	–
O=C(Nc1ccc2c(c1)C=CS(=O)(=O)O2)c1ccccc1Br	< 5.00	< 5.00	8.01	Activity (HT-29 [8]): Active; Activity (HT-29 [9]): Active
O=C(Nc1ccc2c(c1)C=CS(=O)(=O)O2)c1ccccc1I	< 5.00	< 5.00	8.04	–
O=C(Cc1ccccc1)Nc1ccc2c(c1)C=CS(=O)(=O)O2	< 5.00	< 5.00	7.09	–
C[N+](C)(C)c1ccc2c(c1)C=CS(=O)(=O)O2	< 5.00	< 5.00	8.02	Activity (HT-29 [10]): inactive; Activity (HT-29 [11]): inactive
O=C(Nc1ccc2c(c1)C=CS(=O)(=O)O2)c1cccnc1	< 5.00	< 5.00	7.98	–
N#Cc1ccc2c(c1)C=CS(=O)(=O)O2	< 5.00	< 5.00	7.47	–
COc1ccc2c(c1)C=CS(=O)(=O)O2	< 5.00	< 5.00	7.38	–
Cc1ccc(C(=O)Nc2ccc3c(c2)C=CS(=O)(=O)O3)cc1	< 5.00	< 5.00	8.05	–
O=C(Nc1ccc2c(c1)C=CS(=O)(=O)O2)c1cccs1	< 5.00	< 5.00	7.53	–
O=C(Nc1ccc2c(c1)C=CS(=O)(=O)O2)c1ccco1	< 5.00	< 5.00	7.48	–
O=C(Nc1ccc2c(c1)C=CS(=O)(=O)O2)c1ccncc1	< 5.00	< 5.00	8.11	Activity (HT-29 [10]): inactive; Activity (HT-29 [11]): inactive
CC(=O)Nc1ccc2c(c1)C=CS(=O)(=O)O2	< 5.00	< 5.00	7.76	–
